The target of assay [1] is Kappa-type opioid receptor (Homo sapiens) (UniProt P41145). Briefly: Antagonist activity at human cloned kappa opioid receptor expressed in CHO cells assessed as inhibition of U69593-stimulated [35S]GTPgammaS binding in presence of 10 uM GDP. The format is functional, cell-based. Summed up: (§1)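 Membranes of CHO cells expressing cloned human receptor (0.4-0.6 pmol/mg), 20-40 µg protein, with 0.5 nM [³⁵S]GTPγS, 10 µM GDP final, 1% DMSO, in 20 mM Hepes pH 7.4, 100 mM NaCl, 10 mM MgCl₂; 1 h room temperature. Agonist curves (seven concentrations, 0.32-32 000 nM) ± one test concentration (µ 3-300, δ 1-50, κ 50-300 nM). Filtration over GF/B, scintillation counting; Ke as mean ± SE, ≥3 experiments.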
Chain of Kappa-type opioid receptor (Homo sapiens) (P41145 whole entry): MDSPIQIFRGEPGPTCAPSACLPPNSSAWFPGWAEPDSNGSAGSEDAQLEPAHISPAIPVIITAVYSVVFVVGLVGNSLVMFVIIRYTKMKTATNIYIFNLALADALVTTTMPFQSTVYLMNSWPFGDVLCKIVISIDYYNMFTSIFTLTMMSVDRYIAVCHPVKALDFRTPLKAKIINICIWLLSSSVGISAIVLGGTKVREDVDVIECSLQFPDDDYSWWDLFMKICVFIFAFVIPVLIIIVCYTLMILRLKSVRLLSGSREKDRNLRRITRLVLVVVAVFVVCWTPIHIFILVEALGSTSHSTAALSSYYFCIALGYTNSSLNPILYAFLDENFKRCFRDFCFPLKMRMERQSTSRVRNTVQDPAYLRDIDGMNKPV
(GTPγS is a poorly hydrolysed GTP analogue; its binding reports G protein activation.)

For assay [2], the target named is Opioid receptors; mu & delta (Homo sapiens) (UniProt P41143+P35372). Nature of the assay: Selectivity for human cloned delta opioid receptor over mu opioid receptor. Type of assay: protein assay. Summed up:
(§2)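 Ratios of Ke values from [³⁵S]GTPγS antagonism assays at cloned human µ, δ and κ receptors in CHO membranes, each run with 10 µM GDP final against DAMGO, DPDPE or U69593 agonist curves.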

In assay [3] the target is T1, Delta-type opioid receptor (Homo sapiens, UniProt P41143). Briefly: Inverse agonist activity at human cloned delta opioid receptor expressed in CHO cells assessed as […] [35S]GTP-gamma-S binding in presence of 1 uM GDP. The format is functional, cell-based.
T1 sequence (P41143 whole entry): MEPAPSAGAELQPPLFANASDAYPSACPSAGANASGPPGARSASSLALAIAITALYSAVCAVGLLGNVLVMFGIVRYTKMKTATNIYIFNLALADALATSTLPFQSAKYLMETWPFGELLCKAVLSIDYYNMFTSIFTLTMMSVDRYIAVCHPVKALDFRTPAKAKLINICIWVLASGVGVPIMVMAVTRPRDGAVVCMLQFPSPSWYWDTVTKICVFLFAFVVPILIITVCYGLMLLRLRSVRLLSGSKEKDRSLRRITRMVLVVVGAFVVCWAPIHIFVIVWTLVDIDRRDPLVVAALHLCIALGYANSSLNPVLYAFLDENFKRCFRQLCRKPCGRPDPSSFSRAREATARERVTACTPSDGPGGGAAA
Assay [4] has as its target Mu-type opioid receptor (Homo sapiens) (UniProt P35372). Briefly: Antagonist activity at human cloned mu opioid receptor expressed in CHO cells assessed as inhibition of DAMGO-stimulated [35S]GTP-gamma-S binding in presence of 10 uM GDP. Type of assay: functional, cell-based. Summed up: as §1
Assay [5] deals with T1, Delta-type opioid receptor. Nature of the assay: Inverse agonist activity at human cloned delta opioid receptor expressed in CHO cells assessed as […] [35S]GTP-gamma-S binding in presence of 1 uM GDP relative to control. The format is functional, cell-based. Further details: scale not given: the % may be the effect or the level left.
Assay [6] has as its target Kappa-type opioid receptor (Homo sapiens) (UniProt P41145). Briefly: Intrinsic activity at kappa opioid receptor in presence of 1 uM GDP. The format is functional.
For assay [7], the target named is Mu-type opioid receptor (Homo sapiens) (UniProt P35372). Briefly: Intrinsic activity at mu opioid receptor in presence of 1 uM GDP. Type of assay: functional.
Chain of Mu-type opioid receptor (Homo sapiens) (P35372 whole entry): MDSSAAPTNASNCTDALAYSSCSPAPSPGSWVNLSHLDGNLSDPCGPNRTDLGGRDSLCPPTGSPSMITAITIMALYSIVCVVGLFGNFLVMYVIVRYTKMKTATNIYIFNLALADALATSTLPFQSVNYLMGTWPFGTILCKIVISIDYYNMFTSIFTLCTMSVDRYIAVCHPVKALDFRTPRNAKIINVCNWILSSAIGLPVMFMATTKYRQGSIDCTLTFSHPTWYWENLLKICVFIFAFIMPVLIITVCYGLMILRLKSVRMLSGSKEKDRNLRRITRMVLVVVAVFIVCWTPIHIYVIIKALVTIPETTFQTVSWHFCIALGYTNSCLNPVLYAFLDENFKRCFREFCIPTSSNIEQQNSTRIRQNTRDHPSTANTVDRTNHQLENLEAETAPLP
The target in assay [8] is Opioid receptors; delta & kappa (Homo sapiens) (UniProt P41145+P41143). Briefly: Selectivity for human cloned delta opioid receptor over kappa opioid receptor. Type of assay: protein assay. An outline of the steps: as §2
Chain of Opioid receptors; delta & kappa (Homo sapiens) (P41143 whole entry, looked up): as the sequence (P41143 whole entry) above
Chain of Opioid receptors; delta & kappa (Homo sapiens) (P41145 whole entry, looked up): as the sequence (P41145 whole entry) above
Assay [9] concerns the target T1, Delta-type opioid receptor. Nature of the assay: Agonist activity at delta opioid receptor at 31.6 uM. The format is functional.
For assay [10], the target named is T1, Delta-type opioid receptor. Briefly: Antagonist activity at human cloned delta opioid receptor expressed in CHO cells assessed as inhibition of DPDPE-stimulated [35S]GTP-gamma-S binding in presence of 10 uM GDP. Type of assay: functional, cell-based. An outline of the steps: as §1

Calls of active or inactive are those of the source. The calls are words filed in the database; no cut-off is given here. Where a SMILES comes first, the peptide text is derived from it. [ ]: non-standard residue; d: D form. The star is where a group is joined. Tyr(Nα,Nα-allyl2) = C=CCN(CC=C)[C@@H](Cc1ccc(O)cc1)C(=O)*; Aib = CC(C)(N)C(=O)O

This note sets out measurements from ChEMBL document CHEMBL1146887 (J Med Chem, 2006).

Chain of Opioid receptors; mu & delta (Homo sapiens) (P35372 whole entry, looked up): as the sequence (P35372 whole entry) above
Chain of Opioid receptors; mu & delta (Homo sapiens) (P41143 whole entry, looked up): as the sequence (P41143 whole entry) above

In the case of `COc1ccc(C2(C(=O)N[C@@H]3C[C@@H]4C[C@](c5cccc(O)c5)(C3)[C@@H](C)CN4CCCc3ccccc3)CCCC2)cc1`, the Ke in [1] came out at 2.43 nM; in assay [4] it was 12 nM; in [10] it was 0.67 nM. Moreover, the Ratio Ke in assay [2] turned out to be 18; in assay [8], 3.6. In addition, the IC50 (in general, the concentration needed to halve the response being measured) in assay [3] was 0.48 nM. For the same compound, the Activity in assay [5] came to 72%. Moreover, the outcome in assay [6], in assay [7] and in [9] was inactive.

For the compound `C[C@H]1CN(CCCc2ccccc2)[C@@H]2C[C@@H](NC(=O)C3(c4ccccc4)CCCCC3)C[C@@]1(c1cccc(O)c1)C2`, the results for the Ke in [1], in [4] and in assay [10] were 10.2 nM, 22.8 nM and 0.34 nM, respectively. Further, the Ratio Ke in assay [2] turned out to be 67; in [8] it was 30. Moreover, the IC50 in assay [3] was 0.68 nM. Further, the Activity in assay [5] came out at 65%. Moreover, the result in assay [6], in [7] and in [9] was inactive.

Take `C[C@H]1CN(CCCc2ccccc2)[C@@H]2C[C@@H](NC(=O)C3(c4cccs4)CCCC3)C[C@@]1(c1cccc(O)c1)C2`: the Ke in assay [1] came out at 24 nM; in assay [4], 2.19 nM; in assay [10], 0.31 nM. Also, the Ratio Ke in [2] was determined as 7.1; in assay [8], 77. For the same compound, the IC50 in assay [3] is 0.8 nM. Also, the Activity in assay [5] was determined as 54%. Further, the outcome in assay [6], in assay [7] and in assay [9] was inactive.

Turning to `C[C@H]1CN(CCCc2ccccc2)[C@@H]2C[C@@H](NC(=O)C3(c4ccsc4)CCCC3)C[C@@]1(c1cccc(O)c1)C2`, the Ke came to 7.77 nM in [1], 2.07 nM in assay [4] and 0.24 nM in assay [10]. Moreover, the results for the Ratio Ke in assay [2] and in [8] were 8.8 and 33, respectively. The IC50 in assay [3] came to 0.45 nM. Besides, the Activity in assay [5] stood at 86%. Also, the result in assay [6], in [7] and in [9] was inactive.

`C[C@H]1CN(CCCc2ccccc2)[C@@H]2C[C@@H](NC(=O)C3(c4ccccc4)CCCCCC3)C[C@@]1(c1cccc(O)c1)C2`: the Ke amounted to 17.5 nM in assay [1], 24.4 nM in assay [4] and 0.26 nM in assay [10]. Further, the Ratio Ke in assay [2] came to 93; in assay [8], 67. In assay [3], the half-maximal inhibitory concentration (IC50) was determined as 0.39 nM. Besides, the Activity in [5] was determined as 70%. Besides, the outcome in assay [6], in [7] and in assay [9] was inactive.

Turning to `C[C@H]1CN(CCOc2ccccc2)[C@@H]2C[C@@H](NC(=O)C(C)(C)c3ccccc3)C[C@@]1(c1cccc(O)c1)C2`, the Ke came to 96.3 nM in assay [1], 11.4 nM in assay [4] and 0.87 nM in assay [10]. Further, the values for the Ratio Ke in [2] and in assay [8] were 13 and 111, respectively. The IC50 in assay [3] was 1.4 nM. Besides, the Activity in [5] was 83%. Moreover, the result in [6], in assay [7] and in assay [9] was inactive.

On to `CCC(CC)(C(=O)N[C@@H]1C[C@@H]2C[C@](c3cccc(O)c3)(C1)[C@@H](C)CN2CCCc1ccccc1)c1ccccc1`, for which the Ke in assay [1] amounted to 14.6 nM; in assay [4], 11.7 nM; in assay [10], 0.2 nM. Further, the Ratio Ke in assay [2] was found to be 59; in assay [8] it was 74. Further, the IC50 in assay [3] was 1.8 nM. In [5], the Activity was determined as 61%. The outcome in assay [6], in assay [7] and in assay [9] was inactive.

`C[C@H]1CN(CCCc2ccccc2)[C@@H]2C[C@@H](NC(=O)C(C)(C)c3ccccc3)C[C@@]1(c1cccc(O)c1)C2`: the Ke in assay [1] amounted to 13.2 nM; in [4] it was 10.3 nM; in assay [10], 0.1 nM. In addition, the figures for the Ratio Ke in assay [2] and in [8] were 103 and 132, respectively. The IC50 in assay [3] was found to be 0.4 nM. Besides, the Activity in assay [5] was determined as 64%. Also, the result in assay [6], in assay [7] and in assay [9] was inactive.

On to `Cc1ccccc1/C=C/CN1C[C@H](C)[C@@]2(c3cccc(O)c3)C[C@H](NC(=O)C(C)(C)c3ccccc3)C[C@@H]1C2`, for which the Ke was determined as 6.7 nM in assay [1], 1.02 nM in [4] and 0.47 nM in assay [10]. Besides, the Ratio Ke was determined as 2.2 in assay [2] and 14 in assay [8]. Besides, the IC50 in assay [3] was 0.12 nM. Further, the Activity in assay [5] came out at 70%. Moreover, the outcome in assay [6], in assay [7] and in [9] was inactive.

`Cc1ccccc1/C=C/CN1C[C@H](C)[C@@]2(c3cccc(O)c3)C[C@H](NC(=O)C3(c4ccccc4)CCCC3)C[C@@H]1C2`: the Ke was determined as 5.6 nM in assay [1], 2.51 nM in assay [4] and 0.33 nM in assay [10]. Further, the Ratio Ke was 7.6 in assay [2] and 22 in assay [8]. For the same compound, in assay [3], the IC50 was 0.5 nM. In assay [5], the Activity came out at 70%. The outcome in assay [6], in [7] and in assay [9] was inactive.

Regarding `CC1CN(CCCc2ccccc2)[C@@H]2C[C@@H](NC(=O)C3(c4ccccc4)CCCC3)C[C@@]1(c1cccc(O)c1)C2` (single isomer, unassigned; (+)), the Ke was 17.9 nM in [1], 8.7 nM in [4] and 0.15 nM in assay [10]. Besides, the Ratio Ke in [2] was determined as 58; in assay [8], 119. Moreover, in assay [3], the IC50 was found to be 1.8 nM. Moreover, the Activity in assay [5] was 70%. In addition, the outcome in assay [6], in assay [7] and in assay [9] was inactive.

As for `C[C@H]1CN(C)[C@@H]2C[C@@H](NC(=O)C3(c4ccccc4)CCCC3)C[C@@]1(c1cccc(O)c1)C2`, the Ke amounted to 61 nM in [1], 43.2 nM in assay [4] and 76.8 nM in assay [10]. The Ratio Ke in assay [2] was determined as 0.6; in assay [8], 0.8. Besides, in assay [3], the IC50 was found to be 95 nM. Moreover, in assay [5], the Activity amounted to 79%. Also, the result in assay [6], in assay [7] and in assay [9] was inactive.

On to `C[C@H]1CN(CCCc2ccccc2)[C@@H]2C[C@@H](NC(=O)C3(c4ccccc4)CCC3)C[C@@]1(c1cccc(O)c1)C2`, for which the Ke in assay [1] amounted to 16 nM; in assay [4], 10.6 nM; in assay [10], 0.17 nM. Further, the results for the Ratio Ke in [2] and in [8] were 62 and 94, respectively. Also, the IC50 in assay [3] was determined as 0.42 nM. The Activity in [5] amounted to 65%. The outcome in assay [6], in [7] and in [9] was inactive.

With `C=CCN(CC=C)[C@@H](Cc1ccc(O)cc1)C(=O)NC(C)(C)C(=O)NC(C)(C)C(=O)N[C@@H](Cc1ccccc1)C(=O)N[C@@H](CC(C)C)C(=O)O` ({Tyr(Nα,Nα-allyl2)}-[Aib][Aib]FL-OH), the Ratio Ke in assay [2] was 5.3; in [8] it was 43. For the same compound, the IC50 in assay [3] came to 83 nM. For the same compound, in assay [5], the Activity amounted to 75%. Also, the result in assay [6], in assay [7] and in [9] was inactive.

In the case of `C[C@H]1CN(CCCc2ccccc2)[C@@H]2C[C@@H](NC(=O)C3(c4cccc5ccccc45)CCCC3)C[C@@]1(c1cccc(O)c1)C2`, the Ke in assay [1] worked out at 43.6 nM; in assay [4], 27.2 nM; in [10] it was 1.42 nM. Moreover, the Ratio Ke in [2] was found to be 19; in [8], 31. The IC50 in [3] came out at 16 nM. The Activity in [5] is 46%. Further, the outcome in [6], in [7] and in assay [9] was inactive.

Consider `Oc1ccc2c3c1O[C@H]1c4[nH]c5ccccc5c4C[C@@]4(O)[C@@H](C2)N(CC2CC2)CC[C@]314`, for which the Ratio Ke in assay [2] amounted to 157; in assay [8], 77. Further, the outcome in assay [6], in assay [7] and in assay [9] was inactive.
